According to ChEMBL document CHEMBL4513216, “Probing the Open Global Health Chemical Diversity Library for Multistage-Active Starting Points for Next-Generation Antimalarials” (ACS Infect Dis, 2020):

test: Toxicity liver stage against HepG2, at 10uM; type: cell-based; parameters: test concentration 10 uM, cell line HepG2-A16-CD81EGFP; conditions: human, HepG2-A16-CD81EGFP cells; read-out: INHIBITION
How it was run: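 Uninfected HepG2-A16-CD81EGFP cells, 3 × 10^3 per well, 1536-well, plated on prespotted compound at 10 μM final, parasite-free screening media added to match infected plates; puromycin 10 μM positive, DMSO 0.5% negative; run in parallel with 48 h PbLuc assay at 37 °C, 5% CO2; viability by CellTiter-Glo luminescence, normalized to controls.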

Structure (SMILES) | cytotoxicity at 10 µM [%]
COc1ccc(-c2cc(N)on2)cc1OC | -9.85
Cc1c(C(=O)O)oc2ccc(I)cc12 | -1.87
O[C@H]1CC[C@@H](Cc2cc(-c3ccccc3)on2)O[C@@H]1CNCC1CC1 | -6.21
NC(=O)CN1CCC2(CC1)CC(=O)c1ccc3ccccc3c1O2 | 1.76
O=C(c1ccccn1)N1CC[C@H]2C(=O)N(c3ccsc3)CCO[C@H]2C1 | 11.6
Cc1cnc(C(=O)N2CCC3(CC2)C(=O)NCCN3CC(C)C)cn1 | 8.52
N#Cc1ccc(OC[C@]23COC[C@H]2CN(Cc2nccs2)C3)nc1 | 2.37
CCC1=N[C@@]2(CC[C@@H]3CN(C(=O)Nc4ccccc4)C[C@@H]32)C(=O)N1C | 16.8
CCn1cc2c(n1)C(COC)CN(C(=O)COc1ccccc1)C2 (stereo not given) | -2.88
c1cc([C@H]2C[C@@H]3CCN(Cc4nccs4)C[C@H]3O2)ncn1 | -150
O=C(O)Cn1nc(-c2ccccc2F)ccc1=O | 2.87
COC(=O)C(CCSC)NC(=O)Cc1c(C)nn(-c2ccccc2)c1C (stereo not given) | -4.31
Nc1nc(N2CCCCC2)ncc1C(=O)NCc1ccc(F)c(Cl)c1 | -17.2
COc1ccc(-c2nnsc2C(=O)N2CCSCC2)cc1 | -1.17
O=C(COCC(=O)N(c1ccccc1)c1ccccc1)N1CCCCC1 | 2.33
COCC(=O)NCc1ccc(-c2ncncc2C(=O)N(C)C)cc1 | 3.02
Cc1cc(-c2cnc(N3CCCC(C)C3)nc2C(C)C)on1 (stereo not given) | 3.05
COCCn1c(=O)n(C)c(=O)c2ccc(C3CCN(C(C)=O)CC3)nc21 | 4.89
c1cncc(N2CCC(c3ccncc3)CC2)c1 | 2.59
CC1(C(N)=O)CN(CC2CCOCC2)CCO1 (stereo not given) | -0.74
CN(C)c1cc(C2CCN(C(=O)c3cnn(C)c3)CC2)ccn1 | 0.075
CC(C)N1CCC(c2n[nH]cc2-c2ccnc(N)c2)C1 (stereo not given) | 2.16

Structure (SMILES) | cytotoxicity at 10 µM [%]
NCC(=O)N1CCC(c2cncc(Oc3cccnc3)n2)CC1 | -9.08
CC(C)Oc1ccc(C(=O)N2CC[C@H](O)[C@@H](n3ccnc3)CC2)cc1 | -12.8
CC(=O)N1CCCC(c2ccc3sc(N)nc3n2)C1 (stereo not given) | 0.248
CNc1cccc(C2CCCN(C(=O)c3ccn(C)n3)C2)n1 (stereo not given) | -13.4
Cc1nc(-c2ccc(C(=O)O)cc2)cc(C2CCN(C(C)C)CC2)n1 | -6.69
N#CCCCS(=O)(=O)NC1(c2ccc(F)cc2)CC1 | 2.9
OC(c1cnn(-c2ccccc2)c1)C(F)(F)F (stereo not given) | -3.75
Cc1nn(C)c(C)c1CCC(=O)NCC1(C(N)=O)CCOCC1 | 7.75
CCC(C#N)NC(=O)c1sccc1OC (stereo not given) | 1.88
COCC1CCCN(c2cncc(OCc3ccccc3)n2)C1 (stereo not given) | -4.08
COc1cc(CNC(=O)COC2CCCCC2)ccc1O | 6.81
COCCN(CC(F)F)c1cc(COC)nc2ncnn12 | 9.08
CC(C)(C)C(NC(=O)CCS(C)(=O)=O)c1ccc(F)cc1F (stereo not given) | -0.189
Cc1cc(C2CCCN(Cc3ncc(C(C)C)o3)C2)n[nH]1 (stereo not given) | 4.29
Cc1cn(CC(=O)NC2CCC(C(=O)O)CC2)c2ccccc12 (stereo not given) | -0.214
CCN(CC)C(CNS(=O)(=O)c1ccc(C(C)=O)cc1)c1ccco1 (stereo not given) | -20.1
CC(C)C(NC(=O)c1ccco1)C(=O)N1CCC2(CC1)OCCO2 (stereo not given) | 6.05
COc1ccnc(N(C)Cc2ccco2)n1 | 14
Cc1cccc2c(CCNC(=O)NCC[S+](C)[O-])c[nH]c12 (stereo not given) | 9.62
CN(CCCc1cc(-c2cccc(F)c2)n[nH]1)C(=O)Cn1cncn1 | -129
Cc1ccc(CN(C)C(=O)c2cccc(NC(N)=O)c2)o1 | 14.2
COc1ccccc1OCCN(C)c1cc(C)nc(N)n1 | 10.4

Structure (SMILES) | cytotoxicity at 10 µM [%]
Cc1cnn(CCCNC(=O)NC2CCN(CC(F)(F)F)C2=O)c1 (stereo not given) | 5.79
Cc1nc(C)c(CNC(=O)N2CCc3ccccc3C2CO)s1 (stereo not given) | 23.7
CCS(=O)(=O)N1CCCn2c(nc(CN3CCCC3)cc2=O)C1 | 1.88
CN(C)[C@@H]1CCN(S(C)(=O)=O)[C@H]1Cc1ccccc1 | 11.7
CN1Cc2ccccc2CC2(CCN(C(=O)N3CCOCC3)CC2)C1=O | 1.02
CCN1Cc2ccccc2CC2(CCN(C)CC2)C1=O | 14.3
Cn1ccc(C(=O)NC2CCC23CCN(C(=O)c2ccnnc2)CC3)c1 (stereo not given) | -72
CCOCC(=O)N1CC[C@H]2[C@@H]1CCC(=O)N2Cc1csc(C)n1 | -85.2
CS(=O)(=O)N[C@@H]1CN(C(=O)c2cnccn2)[C@@H]2CCCO[C@@H]21 | -73.4
Cc1cc(C(=O)N2CC[C@H]3C[C@H](c4ccncn4)O[C@@H]3C2)no1 | -78
CC(=O)N1CCO[C@@H]2CN(C(=O)c3cc(C)oc3C)CC[C@@H]2C1 | 10.5
CCCNC(=O)c1cc2c(c3ccccc3n2C)n1C(=O)N(C)C | 0.539
C[C@H](O)CNc1cc(-c2ccccc2)ncn1 | -11.2
Cc1ncncc1-c1ccnc(NC(C)C)n1 | -0.279
CN1CCN(CC2CC2)C(=O)c2cnc(N3CCOCC3)nc21 | -10.3
Cc1csc2ncc(-c3ccnc(N4CCCN(C)CC4)n3)c(=O)n12 | -6.97
COc1ccc(C(=O)N2CCN(C(=O)CCCc3cn[nH]c3)CC2)cc1 | -5.63
COC(=O)c1cc2n(n1)CCCN(C(=O)Cc1c[nH]c3ccccc13)C2 | 2.61
NC(=O)CN1CCC(C(=O)NCC(O)c2cccc(F)c2)CC1 (stereo not given) | 10.8
Oc1ccc(CCC2CCCCN2Cc2noc(C3CC3)n2)cc1 (stereo not given) | 0.55
CCNc1ncc(C(=O)NCc2cccc(OC(F)(F)F)c2)cn1 | -2.94
CCn1ncc2[nH]c(-c3cc(OC)c(OC)cc3OC)nc21 | -2.61

Structure (SMILES) | cytotoxicity at 10 µM [%]
CCC(O)CNC(=O)c1coc(COc2ccc3sc(C)nc3c2)n1 (stereo not given) | 16.3
Cc1nc(CN2CCCC(NCc3ccc(Cl)s3)C2)no1 (stereo not given) | -3.18
Cc1cc(C)c(CNC(=O)N(C)Cc2ccoc2)c(=O)[nH]1 | -6.02
Cc1nc(C)n(CC2CN(Cc3ccccc3OC(C)C)CCO2)n1 (stereo not given) | -0.248
CN(CC(=O)NC1CCOCC1)C1CCCN(c2cccnn2)C1 (stereo not given) | -8.97
Cc1ccccc1C1CCCN1Cc1ccc(S(=O)(=O)N(C)C)o1 (stereo not given) | -3.42
Cc1ccc(-c2nc(CN3CCC(N4CCNC4=O)CC3)co2)cc1 | -7.73
c1csc(-c2noc(CN3CCc4cncnc4C3)n2)c1 | -9.5
Cc1cc(CN2CCN(C(=O)NCc3csc(C)n3)CC2)no1 | -17.6
O=c1[nH]c(CCN2CCCC2Cn2cncn2)nc2ccccc12 (stereo not given) | -5.48
COc1ccccc1C(O)CNC(=O)NCc1cc[nH]n1 (stereo not given) | -8.81
CC(C)c1nc(C2CCCN2Cc2nccn2CC(F)(F)F)no1 (stereo not given) | -18.9
Cc1nn(C)c(C)c1C1CCCN1CC(=O)NCc1ccccn1 (stereo not given) | 0.702
CCCOc1cccc(C(=O)N2CCCC(n3cncn3)C2)c1 (stereo not given) | -4.39
CN(Cc1nnc2n1CCC2)C(=O)c1ccc2c(c1)OCCCO2 | -8.68
Cc1csc(N2CCN(C(=O)CCCNc3ncccn3)CC2)n1 | -16.3
Cc1cccc(OCCC(=O)NC(C)c2nnc3n2CCC3)c1 (stereo not given) | -12.8
COc1ccc(CNC(=O)Nc2ccc(N3CCCC3)nc2)cc1O | -18.1
COCc1nc(C(=O)N2CCCC(n3nc(C)nc3C)C2)cs1 (stereo not given) | -24.1
CCn1ccnc1CN1CCN(C(C)C(=O)N2CCC(C)CC2)CC1 (stereo not given) | -10.7
Cc1ccc(NC2CCN(C(=O)CCNS(C)(=O)=O)CC2)nn1 | -5.58
Cc1cc(C)n(CC2CCCN2CCS(=O)(=O)c2ccccc2)n1 (stereo not given) | -7.23

Structure (SMILES) | cytotoxicity at 10 µM [%]
c1ccc2sc(N3CCOC(Cn4cccn4)C3)nc2c1 (stereo not given) | -12.8
CCCn1nc2c(cc1=O)CN(CC(=O)Nc1nnc(C)s1)CC2 | -11.3
COCCN1CCCN(C(=O)NC(C)Cn2ccnc2)CC1 (stereo not given) | -9.29
Nc1ncnc2nc(C3CCCCN3)ccc12 (stereo not given) | 5.74
Cc1noc(C)c1CN1CC[C@@H]2O[C@@H](COCC3CC3)CC[C@@H]21 | 6.46
c1cnc(NC2COC3(CCN(Cc4cc[nH]n4)CC3)C2)nc1 (stereo not given) | -1.17
COc1ccc(CN2CCC3(CC2)CN(c2ccccn2)CCO3)cc1 | 2.87
Cc1nc(CN2CCOCC3(CCN(c4ncccn4)C3)C2)cs1 (stereo not given) | -22.8
CN(C)C(=O)CN1CC[C@]2(CN(CC3CC3)C[C@H]2c2ccccc2)C1=O | 1.46
COc1ccc(CN2CCO[C@@H]3C[C@@H](C(=O)NC(C)C)C[C@H]32)cc1 | 8.31
CC(=O)CN1CC2(CCNCC2)COc2ccccc2S1(=O)=O | 3.13
CCN1CCC(c2nc3ccc(NC(C)C)cn3n2)CC1 | -22.3
Cc1ccc(NCc2cn3c(n2)CN(Cc2ccoc2)CC3)nn1 | 9.43
Cc1cccc(CNC2CCCc3c2cnn3Cc2ccccc2)c1 (stereo not given) | -16.6
O=C(NCc1ccccn1)[C@@H]1COC[C@H]2CN(C3CCC3)C[C@H]21 | -79.1
COc1cc(CNC2CCCc3c2cnn3C)cc(OC)c1 (stereo not given) | -6.85
CCS(=O)(=O)N1CCN(CCn2cccn2)c2nc(C)ccc2C1 | 9.88
COCCN(C)C1COC2(CCN(Cc3cccc(F)c3)CC2)C1 (stereo not given) | -79.3
CC(C)n1nc(CN2CCCCC2)c2c1CN(C(=O)c1ccno1)C2 | 4.19
COCCn1cc2c(n1)C(CNCc1nccs1)OCC2 (stereo not given) | -0.726
CNC(=O)c1ccc2c(c1)C1(CCN(CC3CC3)CC1)C(=O)N2 | -0.843
O=S(=O)(c1cccs1)N1CCCn2cnc(CO)c2C1 | 5.89
